pIC50, pKi: −log10 of the molar value. Converted amounts (≈) assume the structure as drawn. The source made the active and inactive calls. The rule behind the calls is not given here.
Columns and labels:
[1] = Octanol-water intrinsic distribution co-efficient, log D of the compound at 100 uM at pH 7.4 after 16 to 22 hrs by CAMDIS assay; type: physicochemical
Procedure, shortened: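 Distribution between octanol and aqueous buffer at pH 7.4, CAMDIS carrier-mediated system.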

[2] = Solubility of the compound at pH 6.5 by LYSA; type: physicochemical; conditions: buffer
Procedure, shortened: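 Lyophilisation solubility assay at pH 6.5.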

Rhodesain = Rhodesain (Trypanosoma brucei rhodesiense, UniProt Q95PM0); test: Inhibition of Trypanosoma brucei rhodesiense rhodesain using Cbz-Phe-Arg-AMC as substrate by fluorimetric method
Rhodesain, sequence (Q95PM0 whole entry): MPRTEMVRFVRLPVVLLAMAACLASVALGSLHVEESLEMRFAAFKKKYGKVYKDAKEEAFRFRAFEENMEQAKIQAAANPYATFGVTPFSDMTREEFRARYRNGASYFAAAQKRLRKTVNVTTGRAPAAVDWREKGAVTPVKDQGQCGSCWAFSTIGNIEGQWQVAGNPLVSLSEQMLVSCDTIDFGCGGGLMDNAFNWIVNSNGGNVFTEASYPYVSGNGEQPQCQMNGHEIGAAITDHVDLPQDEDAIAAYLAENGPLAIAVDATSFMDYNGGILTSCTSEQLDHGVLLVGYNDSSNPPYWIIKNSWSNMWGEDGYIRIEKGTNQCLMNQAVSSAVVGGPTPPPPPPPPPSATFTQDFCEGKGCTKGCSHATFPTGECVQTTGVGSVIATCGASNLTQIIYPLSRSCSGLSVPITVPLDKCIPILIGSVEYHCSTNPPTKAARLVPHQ
Procedure, shortened: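 Fluorescence-based protease assay. IC50 was converted to Ki by the Cheng-Prusoff equation. Values are the average of two measurements, each run in duplicate.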

Procathepsin L = Procathepsin L (Homo sapiens, UniProt P07711); test: Inhibition of human CatL using Cbz-Phe-Arg-AMC as substrate measured over 30 mins by fluorimetric method
Procathepsin L, sequence (P07711 whole entry): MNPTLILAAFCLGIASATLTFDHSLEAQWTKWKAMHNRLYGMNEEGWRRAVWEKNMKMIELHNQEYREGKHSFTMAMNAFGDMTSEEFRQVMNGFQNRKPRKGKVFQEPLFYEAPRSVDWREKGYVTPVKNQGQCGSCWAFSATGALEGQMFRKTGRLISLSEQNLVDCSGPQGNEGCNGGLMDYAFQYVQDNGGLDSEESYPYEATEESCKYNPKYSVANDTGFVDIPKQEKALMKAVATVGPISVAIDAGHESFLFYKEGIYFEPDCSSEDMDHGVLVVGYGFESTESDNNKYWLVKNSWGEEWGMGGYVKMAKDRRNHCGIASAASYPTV

[3] = Effective permeability of the compound after 15 hrs by PAMPA; type: physicochemical; conditions: read-out: Peff
Cytochrome P450 3A4 = Cytochrome P450 3A4 (Homo sapiens, UniProt P08684); test: Inhibition of CYP3A4 in human liver microsomes using DBF as substrate by fluorescence assay; type: ADME
Cytochrome P450 3A4, sequence (P08684 whole entry): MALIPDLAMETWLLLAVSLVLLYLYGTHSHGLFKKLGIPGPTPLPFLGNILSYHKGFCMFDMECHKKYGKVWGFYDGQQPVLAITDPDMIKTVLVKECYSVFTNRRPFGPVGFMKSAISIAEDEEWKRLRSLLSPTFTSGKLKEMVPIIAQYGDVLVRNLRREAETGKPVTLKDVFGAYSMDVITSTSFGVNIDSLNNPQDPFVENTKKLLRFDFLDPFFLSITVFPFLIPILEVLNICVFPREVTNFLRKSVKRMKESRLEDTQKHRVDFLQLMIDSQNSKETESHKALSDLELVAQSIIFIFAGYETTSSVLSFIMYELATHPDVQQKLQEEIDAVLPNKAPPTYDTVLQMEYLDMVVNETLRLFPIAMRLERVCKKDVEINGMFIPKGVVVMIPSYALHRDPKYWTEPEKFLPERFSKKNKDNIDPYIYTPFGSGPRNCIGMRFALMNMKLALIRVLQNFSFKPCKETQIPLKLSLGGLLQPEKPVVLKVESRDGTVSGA

Cytochrome P450 2D6 = Cytochrome P450 2D6 (Homo sapiens, UniProt P10635); test: Inhibition of CYP2D6 in human liver microsomes using AMMC as substrate by fluorescence assay; type: ADME
Cytochrome P450 2D6, sequence (P10635 whole entry): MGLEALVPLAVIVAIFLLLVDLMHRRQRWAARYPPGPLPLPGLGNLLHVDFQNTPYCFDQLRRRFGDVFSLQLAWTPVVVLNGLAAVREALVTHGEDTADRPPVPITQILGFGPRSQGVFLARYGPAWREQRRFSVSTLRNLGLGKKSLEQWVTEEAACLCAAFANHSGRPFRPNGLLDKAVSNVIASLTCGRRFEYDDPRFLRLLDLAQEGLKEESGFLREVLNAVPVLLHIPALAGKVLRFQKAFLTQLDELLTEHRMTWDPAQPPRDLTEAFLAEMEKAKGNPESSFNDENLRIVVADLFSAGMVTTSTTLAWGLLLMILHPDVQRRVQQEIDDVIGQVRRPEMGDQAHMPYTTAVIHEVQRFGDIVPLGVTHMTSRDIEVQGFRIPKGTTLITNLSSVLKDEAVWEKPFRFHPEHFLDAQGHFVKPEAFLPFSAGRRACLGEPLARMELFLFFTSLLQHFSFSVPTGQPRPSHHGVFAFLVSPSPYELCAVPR

Cytochrome P450 2C9 = Cytochrome P450 2C9 (Homo sapiens, UniProt P11712); test: Inhibition of CYP2C9 in human liver microsomes using MFC as substrate by fluorescence assay
Cytochrome P450 2C9, sequence (P11712 whole entry): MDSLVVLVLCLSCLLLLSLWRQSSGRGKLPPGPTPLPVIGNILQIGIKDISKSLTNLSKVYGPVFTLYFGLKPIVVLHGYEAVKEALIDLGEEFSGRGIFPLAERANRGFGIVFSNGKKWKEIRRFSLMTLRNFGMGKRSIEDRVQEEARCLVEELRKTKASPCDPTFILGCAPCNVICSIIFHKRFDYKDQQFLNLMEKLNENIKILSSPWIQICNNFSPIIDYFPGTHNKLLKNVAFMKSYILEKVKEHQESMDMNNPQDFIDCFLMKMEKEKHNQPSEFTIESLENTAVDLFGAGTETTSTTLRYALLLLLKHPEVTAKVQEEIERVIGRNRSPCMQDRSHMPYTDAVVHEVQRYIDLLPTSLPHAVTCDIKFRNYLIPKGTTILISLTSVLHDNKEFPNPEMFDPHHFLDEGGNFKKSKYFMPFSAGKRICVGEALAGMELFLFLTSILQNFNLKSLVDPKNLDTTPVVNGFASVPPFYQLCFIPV

[4] = Half life in C57BL/6J mouse administered via iv as bolus dose by LC-MS/MS analysis; type: ADME, organism-based; conditions: in vivo
Procedure, shortened: (§1)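 Male adult C57BL/6J mice, single i.v. bolus in N-methylpyrrolidinone/40% aqueous hydroxypropyl-γ-cyclodextrin (30/70); blood at 5, 15, 30 min, 1, 2, 4, 8 h; plasma by centrifugation, stored −20 °C; LC–MS/MS; non-compartmental analysis.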

[5] = Clearance in C57BL/6J mouse administered via iv as bolus dose by LC-MS/MS analysis; type: ADME, organism-based; conditions: in vivo; procedure, shortened: as §1
[6] = Volume of distribution at steady state in C57BL/6J mouse administered via iv as bolus dose by LC-MS/MS analysis; type: ADME, organism-based; conditions: in vivo, read-out: Vdss; procedure, shortened: as §1
[7] = Ratio of drug level in brain to plasma in C57BL/6J mouse administered via iv as bolus dose by LC-MS/MS analysis
MDR1 = test: Efflux ratio of permeability across pig LLC-PK1 cells expressing human MDR1 at 1 uM after 3.5 hrs by LC-MS/MS analysis; type: ADME, cell-based, Sus scrofa
Procedure, shortened: (§2)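 Porcine kidney LLC-PK1 cells stably transfected with human ABCB1 (MDR1) or mouse Abcb1a (Mdr1a). Cells were grown with 10% FCS and 100 ng/mL colchicine and seeded on permeable inserts, then assayed on day 4. Compound was added at 1 μM to the apical or basolateral side, and transport was run in both directions in triplicate at 37 °C, 5% CO2. Donor and receiver were sampled at 3.5 h and quantified by LC–MS/MS. Lucifer yellow was used as the monolayer tightness control.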

Mdr1a = test: Efflux ratio of permeability across pig LLC-PK1 cells expressing mouse Mdr1a at 1 uM after 3.5 hrs by LC-MS/MS analysis; type: ADME, cell-based, Sus scrofa; procedure, shortened: as §2
[8] = test system: Trypanosoma brucei rhodesiense; test: Antitrypanosomal activity against bloodstream form of Trypanosoma brucei rhodesiense STIB 900 infected in NMRI mouse assessed as reduction of parasitemia at 25 mg/kg, ip bid administered for 4 consecutive days starting 3 days post infection measured 24 hrs post last dose; type: functional, organism-based
Procedure, shortened: (§3)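 Mice infected with T. b. rhodesiense STIB900 (acute model); dosing from day 3 post-infection on four consecutive days, 25 mg kg⁻¹ i.p. twice daily, 0.1 mL/10 g; three infected-untreated controls; parasitaemia monitored by tail-snip blood smears twice weekly for two weeks, then weekly to day 60; relapse day recorded post-infection.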

[9] = Plasma concentration in rat at 3 mg/kg administered via infusion over 30 mins; type: ADME, organism-based; conditions: iv
Procedure, shortened: (§4)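 Rats given 3 mg kg⁻¹ by infusion over 30 min, then sacrificed; plasma, brain and CSF concentrations measured; ratios to plasma derived; average of three independent measurements.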

[10] = Drug uptake in rat brain at 3 mg/kg administered via infusion over 30 mins; type: ADME, organism-based; conditions: iv, read-out: Drug uptake; procedure, shortened: as §4
[11] = Drug uptake in rat cerebrospinal fluid at 3 mg/kg administered via infusion over 30 mins; type: ADME, organism-based; conditions: iv, read-out: Drug uptake; procedure, shortened: as §4
[12] = Ratio of drug level in rat brain to plasma at 3 mg/kg administered via infusion over 30 mins; conditions: iv
[13] = Ratio of drug level in rat CSF to plasma at 3 mg/kg administered via infusion over 30 mins; conditions: iv
[14] = test system: Trypanosoma brucei rhodesiense; test: Antitrypanosomal activity against bloodstream form of Trypanosoma brucei rhodesiense STIB 900 assessed as parasite growth inhibition incubated for 24 to 48 hrs followed by 72 hrs recovery by Alamar blue assay; type: functional
[15] = test system: Trypanosoma brucei rhodesiense; test: Antitrypanosomal activity against bloodstream form of Trypanosoma brucei rhodesiense STIB 900 infected in NMRI mouse assessed as days required to prevent relapse of trypanosome at 25 mg/kg, ip bid administered for 4 consecutive days starting 3 days post infection; type: functional; procedure, shortened: as §3
[16] = test system: Trypanosoma brucei rhodesiense; test: Antitrypanosomal activity against bloodstream form of Trypanosoma brucei rhodesiense STIB 900 infected in NMRI mouse assessed as mouse survival at 25 mg/kg, ip bid administered for 4 consecutive days starting 3 days post infection (reference value: 13 days); type: functional
Procedure, shortened: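 T. b. rhodesiense STIB900 acute mouse infection model. Dosing was 25 mg/kg i.p. twice daily for 4 consecutive days, starting 3 days post-infection, at 0.1 mL/10 g. Three infected mice served as untreated controls without vehicle. Parasitaemia was followed by tail-blood smears twice weekly for two weeks, then weekly to day 60. Relapse day and mean survival days were recorded.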

[17] = Drug uptake in bloodstream form of Trypanosoma brucei rhodesiense STIB 900 infected NMRI mouse blood at 25 mg/kg, ip bid administered for 4 consecutive days starting 3 days post infection measured at 1 hr post last dose; type: ADME, organism-based; conditions: read-out: Drug uptake
[18] = Drug uptake in bloodstream form of Trypanosoma brucei rhodesiense STIB 900 infected NMRI mouse blood at 25 mg/kg, ip bid administered for 4 consecutive days starting 3 days post infection measured at 4 hrs post last dose; type: ADME, organism-based; conditions: read-out: Drug uptake
[19] = Drug uptake in bloodstream form of Trypanosoma brucei rhodesiense STIB 900 infected NMRI mouse blood at 25 mg/kg, ip bid administered for 4 consecutive days starting 3 days post infection measured at 16 hrs post last dose; type: ADME, organism-based; conditions: read-out: Drug uptake
[20] = test system: Trypanosoma brucei brucei; test: Antitrypanosomal activity against Trypanosoma brucei brucei TC 221 assessed as parasite growth inhibition after 72 hrs by Alamar blue assay; type: functional; conditions: TC 221, 72 h
Cathepsin B = Cathepsin B (Homo sapiens, UniProt P07858); test: Inhibition of human cathepsin B
Cathepsin K = biological target: T1, Cathepsin K (Homo sapiens, UniProt P43235); test: Inhibition of human cathepsin K
T1 sequence (P43235 whole entry): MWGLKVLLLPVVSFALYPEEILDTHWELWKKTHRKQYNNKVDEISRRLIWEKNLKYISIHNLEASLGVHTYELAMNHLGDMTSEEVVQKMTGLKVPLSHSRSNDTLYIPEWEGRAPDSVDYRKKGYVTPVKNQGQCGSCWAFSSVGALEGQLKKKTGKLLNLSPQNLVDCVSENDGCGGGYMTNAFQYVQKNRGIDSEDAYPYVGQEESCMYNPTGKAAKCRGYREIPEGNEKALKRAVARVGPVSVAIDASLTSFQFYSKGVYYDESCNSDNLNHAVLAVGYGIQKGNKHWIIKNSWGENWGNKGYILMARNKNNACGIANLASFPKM

Cathepsin S = Cathepsin S (Homo sapiens, UniProt P25774); test: Inhibition of human cathepsin S
Cathepsin S, sequence (P25774 whole entry): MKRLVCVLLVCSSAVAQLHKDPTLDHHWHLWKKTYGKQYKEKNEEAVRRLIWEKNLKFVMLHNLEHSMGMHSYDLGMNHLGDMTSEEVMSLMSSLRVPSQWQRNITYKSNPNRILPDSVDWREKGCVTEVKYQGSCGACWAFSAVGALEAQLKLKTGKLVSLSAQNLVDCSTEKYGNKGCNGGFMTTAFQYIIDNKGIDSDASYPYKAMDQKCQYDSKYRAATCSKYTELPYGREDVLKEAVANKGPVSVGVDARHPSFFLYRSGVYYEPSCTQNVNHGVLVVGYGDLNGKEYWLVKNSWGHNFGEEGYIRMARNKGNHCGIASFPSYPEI

Cathepsin L2 = biological target: T2, Cathepsin L2 (Homo sapiens, UniProt O60911); test: Inhibition of human cathepsin V
T2 sequence (O60911 whole entry): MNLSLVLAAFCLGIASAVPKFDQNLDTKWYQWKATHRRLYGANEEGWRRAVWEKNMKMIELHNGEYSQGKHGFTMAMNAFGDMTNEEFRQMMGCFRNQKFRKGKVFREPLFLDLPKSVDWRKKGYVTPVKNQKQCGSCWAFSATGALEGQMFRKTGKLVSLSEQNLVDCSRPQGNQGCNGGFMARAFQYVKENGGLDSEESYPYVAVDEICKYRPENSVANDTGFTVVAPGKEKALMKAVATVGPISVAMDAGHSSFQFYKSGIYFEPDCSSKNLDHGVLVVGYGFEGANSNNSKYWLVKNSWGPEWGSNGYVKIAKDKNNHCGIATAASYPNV

Compound N#CC1(NC(=O)[C@@H]2Cc3ccc(c(Cl)c3)OCCCCOc3cc(C(F)(F)F)ccc3C(=O)N2)CC1 has a logD at 100 µM [1] of 3.7, a solubility [2] of 12 µg/mL (≈ 23 µM) and a pKi (Rhodesain) of 7.96. For the same compound, the pKi (Procathepsin L) was 8.00, the Papp at 15 h [3] was 0.4 ×10⁻⁶ cm/s and the pIC50 (Cytochrome P450 3A4) was 4.37. It also gave a pIC50 (Cytochrome P450 2D6) of 4.96, a pIC50 (Cytochrome P450 2C9) of 4.80 and a half-life [4] of 162 min. It also gave a clearance [5] of 79 mL/min/kg, a Vd [6] of 7.2 L/kg and a Kp [7] of under 0.5. For the same compound, the efflux ratio at 3.5 h, 1 µM (MDR1) was 26, the efflux ratio at 3.5 h, 1 µM (Mdr1a) was 53 and the Activity [8] was “Active”. It also gave a concentration at 0.5 h [9] of 404 ng/mL, a concentration at 0.5 h [10] of 256 ng/g and a concentration at 0.5 h [11] of 2.3 ng/mL. The Kp at 0.5 h [12] was 0.7, the Kp at 0.5 h [13] was 0.006 and the pIC50 [14] was 8.00. The Time [15] was 10.2 days, the Survival [16] was 16.3 days and the concentration at 1 h [17] was 237 ng/mL. It also gave a concentration at 4 h [18] of 15.1 ng/mL, a concentration at 16 h [19] of 4.8 ng/mL and a pIC50 [20] of 8.40. The pIC50 (Cathepsin B) was 5.05, the pIC50 (Cathepsin K) was at most 4.60 and the pIC50 (Cathepsin S) was 5.57. It also gave a pIC50 (Cathepsin L2) of 5.98.

From ChEMBL document CHEMBL4043299, “Repurposing a Library of Human Cathepsin L Ligands: Identification of Macrocyclic Lactams as Potent Rhodesain and Trypanosoma brucei Inhibitors” (J Med Chem, 2018)
